Source: PubChem
Runt-CBFb FRET = inhibitors of RUNX1 Runt–CBFb binding, primary screen, biochemical, FRET, Cerulean-Runt, Venus-CBFb, uHTS. Cerulean-Runt/Venus-CBFb FRET ratio 530/480, 1 h. inhibition, % at 20 µM. 220,000 compounds, 0.46% hits;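 active = inhibition over about 50% at 20 µM in the single-dose screen, limit read from the data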;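 note: 0% = DMSO wells and 100% = excess unlabeled CBFb competitor control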
Target sequence (Q01196 whole entry, looked up): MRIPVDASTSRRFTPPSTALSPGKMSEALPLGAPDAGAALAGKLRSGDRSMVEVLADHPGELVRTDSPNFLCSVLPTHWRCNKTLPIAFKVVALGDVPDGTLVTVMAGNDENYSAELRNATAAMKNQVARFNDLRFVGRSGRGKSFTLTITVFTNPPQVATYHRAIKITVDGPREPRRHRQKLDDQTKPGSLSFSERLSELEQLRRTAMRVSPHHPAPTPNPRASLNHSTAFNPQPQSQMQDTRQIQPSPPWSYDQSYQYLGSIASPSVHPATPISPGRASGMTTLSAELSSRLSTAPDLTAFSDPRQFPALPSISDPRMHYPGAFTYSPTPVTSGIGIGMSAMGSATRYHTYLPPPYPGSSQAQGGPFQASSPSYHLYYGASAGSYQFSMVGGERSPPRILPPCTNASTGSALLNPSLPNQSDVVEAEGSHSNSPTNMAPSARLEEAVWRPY
Target sequence (Q13951 whole entry, looked up): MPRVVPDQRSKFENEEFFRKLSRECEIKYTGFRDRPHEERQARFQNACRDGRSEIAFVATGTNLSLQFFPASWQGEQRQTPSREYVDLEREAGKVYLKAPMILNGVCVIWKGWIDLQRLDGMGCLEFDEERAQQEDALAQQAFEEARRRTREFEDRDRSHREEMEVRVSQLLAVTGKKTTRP
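Doses: 20 µM compound in 1% DMSO | Material: Cerulean-labeled Runt domain protein | Amount: Each fluorescent fusion protein 100 nM | Schedule: Two 1 h room-temperature incubations shielded from light | Measured by: FRET fluorescence | Evaluation: Loss of energy transfer signal | Controls: Unlabeled CBFb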
Hck Nef HTS = inhibitors of Nef-activated human Hck kinase, primary screen, biochemical, Z-Lyte FRET, 384-well, Hck-YEEI; Tyrosine-protein kinase HCK (Homo sapiens), P08631; Recombinant Hck-YEEI plus Nef, Z-Lyte FRET kinase assay; inhibition, % at 20 µM; 220,000 compounds, 0.68% hits; AID 463187, 2010;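 active = Hck-Nef kinase inhibition above about 50%, limit read from the data; inactive = inhibition below that limit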;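 note: 0% = DMSO with Hck plus Nef and 100% = Hck alone without Nef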
Runt-SMMHC FRET = inhibitors of RUNX1 Runt–CBFb-SMMHC binding, primary screen, biochemical, FRET, Cerulean-Runt, Venus-CBFb-SMMHC, uHTS | Runt-related transcription factor 1 (Homo sapiens) + Core-binding factor subunit beta … | Cerulean-Runt/Venus-CBFb-SMMHC FRET ratio 530/480, 1 h | inhibition, % at 20 µM | 220,000 compounds, 0.74% hits;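 active = mean inhibition across duplicate retests at 20 µM reaching about 50%, limit read from the data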;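 note: 0% = DMSO wells and 100% = wells with excess untagged CBFb-SMMHC; inhibitors lower the FRET ratio by blocking Runt binding to CBFb-SMMHC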
RanGTP-Imp inh = inhibitors of RanGTP-importin-beta interaction, primary screen, biochemical, FRET, CFP-Ran, YFP-importin-beta, homogeneous | Ran GTPase (GTP-bound) - importin-beta complex | cell-free CFP-Ran/YFP-importin-beta FRET ratio | inhibition, % (test concentration not listed) | 300,000 compounds, 1.1% hits | AID 2216, 2009;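 active = more than half of the replicate wells show a fall in the fluorescence ratio signal beyond about 16%, limit read from the data, passing the limit was not always enough; inconclusive = exactly half of the replicate wells pass the set limit; inactive = fewer than half of replicates pass the limit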;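 note: 0% = DMSO wells and 100% = Ran loaded with GDP instead of GTP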
Hck Nef conf = retest of Hck:Nef kinase inhibitor hits, confirmation, biochemical, Z-Lyte FRET, 384-well, p-Tyr peptide counterscreen; shares compounds with Hck Nef HTS; Recombinant Hck-YEEI:Nef, Z-Lyte FRET kinase assay; calls only at 10 µM; 1,300 compounds, 28% hits;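 active = average inhibition of at least 50%, with Z-scores no higher than 3 in both the phospho-tyrosine peptide and fluorescence counterscreens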
Starred values were filed as active, the others as inactive; i = inactive; ? = inconclusive; · = no result given; + = active, no number. Hits are enriched below; roughly 1.9% of the tested compounds scored in any of these assays.

SMILES | Runt-CBFb FRET | Hck Nef HTS | Runt-SMMHC FRET | RanGTP-Imp inh | Hck Nef conf
CCn1cc(/C=N/NC(=O)COc2cccc3cccnc23)c2ccccc21 | -4 | 26 | 1 | -1 | ·
c1ccc(-c2cc(-c3nnc4n3N=C(c3ccc5ccccc5c3)CS4)[nH]n2)cc1 | -2 | 54* | -6 | -2 | +
O=C(O)c1cc(-c2ccc(/C=C3/SC(=S)N(Cc4ccccc4)C3=O)o2)ccc1Cl | 19 | 141* | 4 | · | +
Cc1ccc(CNC(=O)c2ccc(OCC3CCCO3)cc2)cc1 (stereo unspecified) | -3 | 1 | 2 | 4 | ·
O=C(CN(C(=O)CCC(=O)Nc1nccs1)c1ccc(F)cc1)NCc1ccccc1 | · | · | · | 1 | ·
Cc1c(CCC(=O)N[C@@H](CC(C)C)C(=O)O)c(=O)oc2cc3oc4c(c3cc12)CCCC4 | · | · | · | 2 | ·
Cc1cccc(/N=C/c2sc3ccccc3c2O)n1 | -1 | 5 | -1 | 33* | ·
COc1ccc(OC)c(C2Nc3c(Cl)ccc(C(=O)O)c3C3C=CCC32)c1 (stereo unspecified) | 21 | -7 | 14 | 0 | ·
O=C(CSc1ncnc2c1oc1ccccc12)Nc1cccc(Cl)c1 | 0 | 51* | 1 | 1 | i
COc1ccc2nc(-c3ccco3)c(-c3ccco3)nc2c1 | 6 | 1 | -22 | 54* | ·
CCCn1c2ccccc2c2cnn(CC(=O)NCCCN3C(C)CCCC3C)c(=O)c21 (stereo unspecified) | · | · | · | 3 | ·
CCOc1ccc(NC(=O)NNC(=O)C(C)Oc2ccccc2OC)cc1 (stereo unspecified) | · | · | · | 0 | ·
CCOC(=O)c1c(C)[nH]c(C(=O)CN2CCN(CC)CC2)c1C | 2 | 13 | -2 | 0 | ·
COc1ccc(CCNC(=S)NC2CCN(Cc3ccccc3)CC2)cc1 | 6 | 26 | 5 | ? | ·
CC1(C)CC(=O)C=C(NNC(=O)c2ccccc2)C1 | -1 | 5 | 3 | ? | ·
Cc1ccc(C)c(NC(=O)CSc2nc(=O)n(CCN3CCOCC3)c3c2CCCC3)c1 | · | · | · | 2 | ·
Cc1cc(/C=C2\SC(=Nc3ccccc3)NC2=O)c(C)n1-c1ccc(S(N)(=O)=O)cc1 | 0 | 59* | -2 | 21* | i
Cc1cc(SCC(=O)OCC(=O)c2c(N)n(C)c(=O)n(C)c2=O)c(C)cc1Br | -3 | 55* | -2 | 1 | i
Cc1cccn2c(=O)c(/C=C(\C#N)C(=O)NCc3ccco3)c(N3CCOCC3)nc12 | 78* | 20 | 10 | 3 | ·
CCc1ccc2nc(NC(=O)c3ccc(N4C(=O)CCC4=O)cc3)sc2c1 | 1 | 22 | 0 | 6 | ·
CCNC(=O)c1c(NC(=O)c2cc(-c3cc(C)ccc3O)n[nH]2)sc2c1CCCC2 | -24 | 100* | -24 | 6 | i
CC1(C)CC(=O)C/C(=N/Nc2nc3ccccc3s2)C1 | 5 | 19 | -3 | 1 | ·
COc1ccccc1C1C(C#N)=C(N)Oc2cc(C)n(CCCn3ccnc3)c(=O)c21 (stereo unspecified) | 3 | 1 | -5 | -4 | ·
COCCCN1CC(=O)N2C(c3cccc(C)c3)c3[nH]c4ccccc4c3C[C@H]2C1=O (stereo partly specified) | · | · | · | -2 | ·
CCN(CC)S(=O)(=O)c1cc(C(=O)Nc2cc(C)[nH]n2)ccc1Cl | · | · | · | 1 | ·
SMILES | Runt-CBFb FRET | Hck Nef HTS | Runt-SMMHC FRET | RanGTP-Imp inh | Hck Nef conf
O=C1S/C(=C\C=C\c2ccco2)C(=O)N1c1ccc(O)cc1 | 15 | 6 | 0 | -4 | ·
CCCS/C(N)=N/N=C/c1cc(C)ccc1O | 1 | 55* | 1 | 3 | +
CCC(=O)NC1=C(Cl)C(=O)C(NC(=O)CC)=C(Cl)C1=O | 17 | 5 | 95* | · | ·
OCCC1CN(Cc2c(F)cccc2Cl)CCN1C1CCCCC1 (stereo unspecified) | 0 | 25 | 0 | 4 | ·
Cc1ccc(NS(=O)(=O)c2ccc(C(=O)N3CCN(c4ccccn4)CC3)cc2)cc1 | -2 | 80* | -8 | -3 | i
COc1ccc(-c2nnc(SCC(=O)Nc3sc4c(c3C#N)CCCC4)n2-c2ccccc2)cc1 | 1 | 96* | -5 | 6 | +
COc1ccc(C(=O)N/C(=C\c2ccc3c(c2)OCO3)C(=O)Nc2ccc(C(=O)O)cc2)cc1 | 1 | 54* | 2 | -1 | i
O=C(O)COc1ccc(/C=N/NC(=O)c2ccc(-c3csc(Nc4ccc(Cl)cc4)n3)cc2)cc1 | 28 | 75* | -103 | 2 | +
NC(=S)N/N=C/c1coc2ccc(Br)cc2c1=O | 3 | 73* | 0 | 0 | +
CN(C)CCCNS(=O)(=O)c1cc(Cl)ccc1Cl | -1 | 1 | -2 | 0 | ·
CCC(c1nnnn1Cc1ccccc1)N1CCN(c2ccc(OC)cc2)CC1 (stereo unspecified) | -1 | 23 | 5 | 0 | ·
CCCn1nc(C(=O)Nc2nc3ccccc3[nH]2)c2ccccc2c1=O | -5 | -1 | 3 | 0 | ·
O=C(Oc1ccc(C(=S)N2CCOCC2)cc1Br)c1cc(Cl)ccc1Cl | · | 0 | -4 | 1 | ·
COc1ccc(C2C3=C(CC(C)(C)CC3=O)N(C)C3=C2C(=O)CC(C)(C)C3)cc1 | 20 | 51* | 86* | 137* | i
CCOc1cc(/C=N/NC(=O)c2ccc(-c3csc(Nc4ccc(C)cc4)n3)cc2)ccc1OCC(=O)O | 24 | 52* | 13 | · | i
COc1cc(NC(=O)c2cccs2)c(C(=O)OCC(=O)NC(=O)NCc2ccccc2)cc1OC | 4 | 68* | -1 | -1 | i
CN1Cc2c(N3CCOCC3)nc(SCc3ccccc3)c(C#N)c2CC1(C)C | 47 | 2 | 62* | 27* | ·
COc1ccccc1/C=C/C=c1\sc2nc(=O)c(Cc3ccccc3)nn2c1=O | -1 | 81* | -51 | 1 | +
COC(=O)COc1ccc(C2Nc3c(Cl)ccc(C(=O)O)c3C3C=CCC32)cc1 (stereo unspecified) | 19 | 76* | -3 | 3 | i
CC(C)(/C=N/NC(=O)CSCc1ccccc1Cl)CCC#N | -3 | -9 | 3 | 2 | ·
Cc1cc(O)c(-c2cc(C(=O)Nc3sc4c(c3C(=O)NCc3ccco3)CCC4)[nH]n2)cc1C | -10 | 59* | -8 | ? | i
Clc1cccc(Cl)c1CNc1ccc(N2CCCC2)cc1 | -1 | 71* | -4 | -1 | i
COc1ccc(CCN2CC(C(=O)NCCc3ccccn3)CCC2=O)cc1 (stereo unspecified) | · | · | · | -3 | ·
